How the values were obtained:
Type in all cases: functional, Heart
Conditions in all cases: route intraperitoneal
[1] = test system: Rattus norvegicus; assay: Cardioprotective effect in Langendorff perfused Wistar rat hearts assessed as ischemic damage measured by rate-pressure product-120 at 1 mg/kg, ip
In short: (§1)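 Rats pretreated intraperitoneally (test agents 40 mg/kg; reference agents 40 or 1 mg/kg); hearts isolated and Langendorff-perfused through an ischemia-reperfusion cycle. Rate-pressure product at 120 min reperfusion expressed as % of the last preischemic minute. After reperfusion, TTC staining of left ventricle (necrotic white/pale pink, healthy red); injured area given as % of total area. Mean ± SE, n = 4-6 experiments.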

[2] = test system: Rattus norvegicus; assay: Cardioprotective effect in Langendorff perfused Wistar rat hearts assessed as ratio for ischemic injured area to total area at 1 mg/kg, ip; in short: as §1
[3] = test system: Rattus norvegicus; assay: Cardioprotective effect in Langendorff perfused Wistar rat hearts assessed as ischemic damage measured by rate-pressure product-120 at 40 mg/kg, ip; in short: as §1
[4] = test system: Rattus norvegicus; assay: Cardioprotective effect in Langendorff perfused Wistar rat hearts assessed as ratio for ischemic injured area to total area at 40 mg/kg, ip; in short: as §1

Compound | Activity [1] | Activity [2] | Activity [3] | Activity [4]
CC1(C)Oc2ccc(C#N)cc2C(N2CCCC2=O)C1O (stereo not given) [CROMAKALIM] | 86% | 23% |  | 
CC1=Nc2ccc(Cl)cc2S(=O)(=O)N1 [DIAZOXIDE] |  |  | 45% | 25%
CC(=O)Nc1ccc(CN2C[C@@]3(CC(C)(C)Oc4ccccc43)OCC2=O)cc1 |  |  | 64% | 16%
CC(=O)Nc1ccc(CN2C[C@]3(CC(C)(C)Oc4ccccc43)OCC2=O)cc1 |  |  | 27% | 35%
CC(=O)Nc1ccc(CN2CC3(CC(C)(C)Oc4ccccc43)OCC2=O)cc1 (racemic) |  |  | 59% | 22%
